Most compounds without a hit are left out; they make up all but 1.1% or so of the library.
GSK3 alpha inh – blocks human GSK-3 alpha kinase | inhibition, % at 10 µM | ADP-Glo luminescence, 60 min | actives 0.1% (n = 320,000) | P49840;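 active = more than half of replicates show inhibition above 20%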;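 also: GST-tagged GSK-3 alpha with peptide substrate and 25 µM ATP; 0% = DMSO neutral wells and 100% = GW8510 positive control wells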
Target sequence (P49840 whole entry, looked up): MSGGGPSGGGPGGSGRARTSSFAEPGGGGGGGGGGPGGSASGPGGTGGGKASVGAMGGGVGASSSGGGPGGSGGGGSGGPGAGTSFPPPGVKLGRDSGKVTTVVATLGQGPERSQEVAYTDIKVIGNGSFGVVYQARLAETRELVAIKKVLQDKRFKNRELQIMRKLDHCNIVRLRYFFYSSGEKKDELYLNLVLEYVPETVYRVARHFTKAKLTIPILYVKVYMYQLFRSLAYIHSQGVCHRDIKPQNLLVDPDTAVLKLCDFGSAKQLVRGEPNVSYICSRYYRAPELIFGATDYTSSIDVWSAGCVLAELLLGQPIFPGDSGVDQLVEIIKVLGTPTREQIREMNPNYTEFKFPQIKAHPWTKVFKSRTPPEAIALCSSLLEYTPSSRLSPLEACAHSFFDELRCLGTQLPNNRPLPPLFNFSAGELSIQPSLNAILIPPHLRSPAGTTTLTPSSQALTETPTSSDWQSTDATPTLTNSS
SR-BI DiI-HDL act – activators of SR-BI mediated HDL lipid uptake; CHO ldlA[mSR-BI] cells, DiI-HDL uptake fluorescence, 3 h; 100 = double the neutral-control signal; activation, % at 12.5 µM; actives 0.096% (n = 320,000); AID 504775;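 active = mean replicate activation of at least 60% and every replicate at or above 60%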;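 also: 0% = median plate neutral-control signal and 100% = twice that signal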
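material = CHO ldlA[mSR-BI] cells | medium = Ham's F12 with 0.5% BSA, HEPES 25 mM, pH 7.4 | reagent = fluorescent DiI-HDL, 10 µg/mL final | compound dosing = single-point compound dose | incubation = 3 h, 37 °C | measured by = bottom-read fluorescence, 550/595 nm | measure = HDL uptake via cellular fluorescence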
SR-BI DiI inh – inhibitors of mouse SR-BI mediated HDL lipid uptake; ldlA[mSR-BI] CHO cells, DiI-HDL uptake fluorescence, 3 h; inhibition, % at 12.5 µM; actives 0.96% (n = 320,000);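 active = mean replicate inhibition of at least 70% and a set share of replicates each scoring 70 or more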;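 also: 0% = median of neutral control wells and 100% = median of positive control wells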
CDK5 inh – CDK5/p35 (human) kinase inhibition; Q00535+Q15078; Recombinant CDK5/p35, ADP-Glo luminescence, 60 min; inhibition, % at 10 µM; actives 0.01% (n = 330,000);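 active = highest replicate inhibition of at least 50% and at least 75% of replicates reaching 50%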;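 also: plate controls were DMSO neutral control for no effect and GW8510 at 10 µM for full effect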
GSK3beta inhib – blocks human GSK3beta kinase activity | activity score (negative = inhibition), % at 10 µM | P49841 | AID 2097 | GST-GSK3beta kinase, ADP-Glo luminescence, 60 min; active compounds read low | actives 0.038% (n = 300,000);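 active = more than half of replicate wells score below -50%, meaning over 50% inhibition versus plate controls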;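 also: 0% = median DMSO wells and -100% = median GW8510 positive control wells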
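test system = GST-tagged human GSK3beta kinase, cell-free | reagent = 25 µM ATP with peptide substrate | dosing = one dose of 10 µM per compound | schedule = 60 min reaction, RT | detection = luminescent ADP-Glo measurement of ADP formed | control set = DMSO neutral wells and GW8510 at 20 µM as positive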
* = called active by the depositor.

CN(C(=O)c1ccccc1)C1c2c(ccc3ccccc23)OCC1CO (configuration not stated) was read as GSK3 alpha inh -1, SR-BI DiI-HDL act 25, SR-BI DiI inh -25, CDK5 inh -1 and GSK3beta inhib 2.
For CCc1cc(OCCOCCN(C)C)ccc1Cl the results were GSK3 alpha inh -2, SR-BI DiI-HDL act -8, SR-BI DiI inh 8, CDK5 inh -1 and GSK3beta inhib 2.
Screening O=c1[nH]c(=O)n(CCCc2ccccc2)cc1-c1ccccc1 returned SR-BI DiI-HDL act 15, SR-BI DiI inh -15 and CDK5 inh 1.
`COc1ccc(Nc2cc(Cl)nc(N)n2)cc1` gave GSK3 alpha inh -2, SR-BI DiI-HDL act 67*, SR-BI DiI inh -67, CDK5 inh 3 and GSK3beta inhib 3.
`Cc1cc(=O)oc2cc(OCc3cc4c(cc3Cl)OCO4)ccc12` gave GSK3 alpha inh -6, SR-BI DiI-HDL act -83, SR-BI DiI inh 83*, CDK5 inh -1 and GSK3beta inhib -3.
`Cc1cc(/C=C2\SC(=S)N(Cc3ccco3)C2=O)c(C)n1-c1cccnc1` gave SR-BI DiI-HDL act 43, SR-BI DiI inh -43, CDK5 inh 0 and GSK3beta inhib 0.
Screening COc1ccccc1-c1cnn2c(NCc3ccccc3)cc(C)nc12 returned GSK3 alpha inh -1, SR-BI DiI-HDL act 1, SR-BI DiI inh -1, CDK5 inh 0 and GSK3beta inhib 0.
Screening O=C1C(=O)c2ccc(-c3ccccc3)cc2-c2ccccc21 returned GSK3 alpha inh 9, SR-BI DiI-HDL act -92, SR-BI DiI inh 92*, CDK5 inh 3 and GSK3beta inhib -15.
`O=C(Nc1ccc(Cl)cc1)c1cc(Br)ccc1OCC(=O)N1CCOCC1` gave GSK3 alpha inh 2, SR-BI DiI-HDL act -82, SR-BI DiI inh 82*, CDK5 inh 0 and GSK3beta inhib 0.
Screening N#Cc1ccccc1NC(=O)C1SC(=Nc2ccccc2)C(C(=O)Nc2ccc(Cl)cc2)=C1N (configuration not stated) returned GSK3 alpha inh -3, SR-BI DiI-HDL act -108, SR-BI DiI inh 108*, CDK5 inh 0 and GSK3beta inhib 0.
CCN1/C(=C/C(C)=O)Sc2ccc(OC)cc21 was read as GSK3 alpha inh 56*, SR-BI DiI-HDL act 5, SR-BI DiI inh -5 and GSK3beta inhib -3.
Screening CCc1noc(C)c1C(=O)N(CC)CC(=O)Nc1cc(Cl)ccc1C returned GSK3 alpha inh -1, SR-BI DiI-HDL act 10, SR-BI DiI inh -10 and CDK5 inh -3.
For COc1cccc(-c2c(-c3cc(OC)cc(OC)c3)n(C)c3ccc(-c4ccc5[nH]ccc5c4)cc23)c1 the results were GSK3 alpha inh 1, SR-BI DiI-HDL act -63, SR-BI DiI inh 63 and CDK5 inh 1.
`O=C(NNc1nc2ccc(Cl)cc2s1)c1cc(-c2cccs2)nc2ccccc12` gave GSK3 alpha inh 4, SR-BI DiI-HDL act -89, SR-BI DiI inh 89*, CDK5 inh 0 and GSK3beta inhib 2.
Screening Cc1ccc2c(CC(=O)NNC(=O)c3ccccc3O)coc2c1 returned GSK3 alpha inh 6, SR-BI DiI-HDL act -106, SR-BI DiI inh 106*, CDK5 inh 0 and GSK3beta inhib 3.
For COc1ccc(-c2nnc(-c3cc(OC)c(OC)c(OC)c3)o2)cc1OC the results were GSK3 alpha inh -3, SR-BI DiI-HDL act -76, SR-BI DiI inh 76*, CDK5 inh 1 and GSK3beta inhib 3.
Cc1ccc(Nc2c([N+](=O)[O-])cc(C(=O)N3CC(=O)Nc4ccccc43)cc2[N+](=O)[O-])c(C)c1 was read as GSK3 alpha inh -1, SR-BI DiI-HDL act -75, SR-BI DiI inh 75*, CDK5 inh 2 and GSK3beta inhib 0.
CCC(=O)Nc1ccc(NC(=S)NC(=O)/C=C/c2ccco2)cc1 was read as GSK3 alpha inh 0, SR-BI DiI-HDL act -89, SR-BI DiI inh 89*, CDK5 inh -4 and GSK3beta inhib -3.
`COc1ccc(CCNC(=O)c2ccc3c(c2)N(Cc2ccccc2)CCS3)cc1OC` gave GSK3 alpha inh 0, SR-BI DiI-HDL act -39, SR-BI DiI inh 39 and GSK3beta inhib -2.
Screening COc1ccc(-c2oc(/N=C/N3CCOCC3)c(C#N)c2-c2ccc(OC)cc2)cc1 returned GSK3 alpha inh -1, SR-BI DiI-HDL act -72, SR-BI DiI inh 72*, CDK5 inh 0 and GSK3beta inhib 0.
`Oc1cccc(Nc2nc(-c3ccccc3)nc3ccccc23)c1` gave GSK3 alpha inh 1, SR-BI DiI-HDL act -72, SR-BI DiI inh 72*, CDK5 inh -1 and GSK3beta inhib 3.
Screening O=C(Nc1ccc(F)c(Cl)c1)Nc1csc2ccccc12 returned GSK3 alpha inh 4, SR-BI DiI-HDL act -87, SR-BI DiI inh 87*, CDK5 inh -2 and GSK3beta inhib -2.
Screening Cc1cc(C2C(=O)NC(=O)C2=O)c(C)cc1Br (configuration not stated) returned SR-BI DiI-HDL act 15, SR-BI DiI inh -15 and CDK5 inh 1.
O=C(CN1CCOCC1)Nc1ccc([N+](=O)[O-])cc1 was read as GSK3 alpha inh -3, CDK5 inh -1 and GSK3beta inhib 3.
For Cc1ccc(N2C(=O)/C(=C\c3ccc(C(C)C)cc3)N=C2SC2CCOC2=O)cc1 (configuration not stated) the results were GSK3 alpha inh -3, SR-BI DiI-HDL act -27, SR-BI DiI inh 27, CDK5 inh 1 and GSK3beta inhib -4.
Screening CCOC(=O)c1cc(CC)sc1NC(=O)c1ccc2c(c1)OCCO2 returned GSK3 alpha inh 3, SR-BI DiI-HDL act -71, SR-BI DiI inh 71*, CDK5 inh -4 and GSK3beta inhib 2.
For COc1ccc(-c2c(C)cc3oc(=O)cc(-c4ccccc4)c3c2C)cc1 the results were SR-BI DiI-HDL act -62, SR-BI DiI inh 62 and CDK5 inh -1.
COc1ccc(C)cc1Nc1n[n+](-c2ccccc2)c(-c2cc([N+](=O)[O-])cc(OC)c2O)s1 was read as GSK3 alpha inh -1, SR-BI DiI-HDL act -95, SR-BI DiI inh 95*, CDK5 inh -1 and GSK3beta inhib -3.
Screening Cc1ccc(-c2c(C(=O)N/N=C/c3ccc(OC(C)C)cc3)nnn2-c2nonc2N)cc1 returned GSK3 alpha inh 0, SR-BI DiI-HDL act -78, SR-BI DiI inh 78*, CDK5 inh -2 and GSK3beta inhib 0.
Screening O=[N+]([O-])c1cccc(S(=O)(=O)Nc2nc3ccccc3nc2Nc2cccc(S(=O)(=O)N3CCCCC3)c2)c1 returned SR-BI DiI-HDL act -76, SR-BI DiI inh 76*, CDK5 inh -1 and GSK3beta inhib 4.

Compound activity deposited in PubChem BioAssay by Broad Institute.
